Measurements from different studies.
Lines come from different studies, so protocols differ.

COc1ccc(Nc2cnnc3ccc(-c4ccc(N5CCN(C)CC5)cc4)cc23)nc1
EC50 (Leishmania major; parasite growth; intracellular, amastigote): > 23 µM

CN[C@H](CC(C)C)C(=O)N[C@H]1C(=O)N[C@@H](CC(N)=O)C(=O)N[C@H]2C(=O)N[C@H]3C(=O)N[C@H](C(=O)N[C@H](C(=O)O)c4cc(O)cc(O)c4-c4cc3ccc4O)[C@H](O)c3ccc(c(Cl)c3)Oc3cc2cc(c3O[C@@H]2O[C@H](CO)[C@@H](O)[C@H](O)[C@H]2O[C@H]2C[C@](C)(N)[C@H](O)[C@H](C)O2)Oc2ccc(cc2Cl)[C@H]1O
MIC (Enterococcus faecalis; microbial growth, agar dilution; ATCC29212): 2 µg/mL

COc1ccc(C=NNC(=S)Nc2cccnc2)cc1
IC50 (Leishmania major; parasite growth, MTT; 72 h, promastigote): 1000 µM

CN1CCN(c2ccc(-c3ccc4nncc(Nc5ncccn5)c4c3)cc2)CC1
EC50 (Leishmania major; parasite growth; intracellular, amastigote): > 2.5 µM

C[C@@H]1[C@H](O)[C@@H](C)/C=C/C=C/C=C/C=C/C=C/C=C/C=C/[C@H](O[C@@H]2O[C@H](C)[C@@H](O)[C@H](N)[C@@H]2O)C[C@@H]2O[C@](O)(C[C@@H](O)C[C@@H](O)[C@H](O)CC[C@@H](O)C[C@@H](O)CC(=O)O[C@H]1C)C[C@H](O)[C@H]2C(=O)O
MIC (Aspergillus fumigatus; microbial growth, broth dilution; AF293; 48 h): 0.5 µg/mL

CCCCCCCCCCCC[N+](C)(C)Cc1ccccc1
MIC (Enterococcus faecalis; microbial growth): 63 µM

CC(=O)N1CCN(c2ccc(OCC3COC(Cn4ccnc4)(c4ccc(Cl)cc4Cl)O3)cc2)CC1 (stereo not shown)
MIC (Aspergillus glaucus; microbial growth, broth dilution; 48 h): 7.8 µg/mL

CC[C@H]1OC(=O)[C@H](C)[C@@H](O[C@H]2C[C@@](C)(OC)[C@@H](O)[C@H](C)O2)[C@H](C)[C@@H](O[C@@H]2O[C@H](C)C[C@H](N(C)C)[C@H]2O)[C@](C)(O)C[C@@H](C)/C(=N\OCOCCOC)[C@H](C)[C@@H](O)[C@]1(C)O
MIC50 (Enterococcus faecalis; microbial growth; clinical isolate): > 128 µg/mL

COc1ccc(C=NNC(=S)Nc2cccnc2)cc1OC
IC50 (Leishmania major; parasite growth; J774.A1; 72 h, intracellular, amastigote): 886 µM

C=C[C@]1(C)C[C@@H](OC(=O)CS[C@@H]2C[C@H]3CC[C@@H](C2)N3C)[C@]2(C)[C@H](C)CC[C@]3(CCC(=O)[C@H]32)[C@@H](C)[C@@H]1O
MIC (Enterococcus faecalis; microbial growth, agar dilution; ATCC29212): 128 µg/mL

S=C(NN=Cc1ccc(Br)cc1)Nc1cccnc1
IC50 (Leishmania major; parasite growth, MTT; 72 h, promastigote): 891 µM

Cc1ccc(Nc2cnnc3cc(-c4cnc(N5CCCN(C)CC5)nc4)ccc23)cn1
EC50 (Leishmania major; parasite growth; intracellular, amastigote): > 23 µM

CC(=O)NC[C@H]1CN(c2ccc(N3CCOCC3)c(F)c2)C(=O)O1
MIC90 (Enterococcus faecalis; microbial growth, broth dilution; clinical isolate): 1 µg/mL

CN1CCN(c2ncc(-c3ccc4nncc(Nc5cnccn5)c4c3)cn2)CC1
EC50 (Leishmania major; parasite growth; intracellular, amastigote): > 5 µM

CNC(=S)NN=Cc1ccc(F)cc1
IC50 (Leishmania major; parasite growth, MTT; 72 h, promastigote): 346 µM

Cc1c2c(nn1C)CSCc1cc(n(C)n1)CSc1cc(c3ccccc3c1)OCCCc1c(C(=O)O)n(C)c3c-2c(Cl)ccc13
MIC90 (Enterococcus faecalis; microbial growth, broth dilution; clinical isolate): 25 µM

C/C(=N\C(=O)/N=C(\C)c1c(O)c2ccccc2oc1=O)c1c(O)c2ccccc2oc1=O
MIC (Aspergillus glaucus; microbial growth, broth dilution; 48 h): 62.5 µg/mL

COc1ccc(Nc2cnnc3ccc(-c4cnc(N5CCN(C)CC5)nc4)cc23)cc1Cl
EC50 (Leishmania major; parasite growth; intracellular, amastigote): > 22 µM

CNC(=S)NN=Cc1ccc(O)c(OC)c1
IC50 (Leishmania major; parasite growth; J774.A1; 72 h, intracellular, amastigote): 112 µM
